# Data published in ChEMBL document CHEMBL2029346, “Discovery and synthesis of hydronaphthoquinones as novel proteasome inhibitors” (J Med Chem, 2012).
# Active and inactive are the calls of the source. The calls are words filed in the database; no cut-off is given here.
# Tests used:
# [1] = species: Oryctolagus cuniculus; experiment: Irreversible inhibition of rabbit 20S proteasome activity at 10 uM after 30 mins measured after 4 hrs of dialysis
# How it was run: (§1)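 Compound at 10 μM or 0.1% DMSO was preincubated with 1.5 nM rabbit 20S proteasome in 50 mM Tris-HCl pH 7.6 for 30 min at room temperature. Mixtures were dialysed (3500 MWCO) against the same buffer at 4 °C and sampled at 0, 0.5, 1, 4, 8 and 18 h. CT-L activity was normalized to DMSO control.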
# [2] = species: Oryctolagus cuniculus; experiment: Inhibition of rabbit 20S proteasome activity at 10 uM after 30 mins
# How it was run: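 Purified rabbit 20S proteasome (1.5 nM final) was preincubated with compound at 10 μM, or 0.1% DMSO vehicle, in 50 mM Tris-HCl pH 7.6 at room temperature for 30 min. Chymotrypsin-like activity was then read by fluorogenic assay before dialysis (t = 0) and normalized to the DMSO control.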
# [3] = Inhibition of chymotrypsin-like activity of proteasome by fluorogenic assay; type: subcellular
# How it was run: (§2)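 Purified rabbit 20S proteasome; CT-L activity measured by fluorogenic assay. Compounds were first screened for % CT-L inhibition, then dose-response runs gave IC50.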
# [4] = Inhibition of trypsin-like activity of proteasome at 10 uM by fluorogenic assay; type: subcellular
# [5] = Inhibition of chymotrypsin-like activity of proteasome at 10 uM by fluorogenic assay; type: subcellular; how it was run: as §2
# [6] = Inhibition of trypsin-like activity of proteasome by fluorogenic assay; type: subcellular
# [7] = Inhibition of chymotrypsin-like activity of proteasome in human MDA-MB-468 cells after 11 hrs by fluorogenic assay in whole cell extracts; conditions: MDA-MB-468, 11 h
# [8] = Inhibition of chymotrypsin-like activity of proteasome in human MDA-MB-468 cells after 48 hrs
# How it was run: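 MDA-MB-468 cells grown in DMEM with 10% FCS, penicillin/streptomycin, at 37 °C in 5% CO2. They were exposed to a range of concentrations or DMSO vehicle for 48 h, lysed in Tris pH 8.0/EDTA/NaCl/0.5% NP-40 for 30 min at 4 °C, and spun at 12000g. CT-L activity was read fluorogenically on 5 μg lysate, with lysate replacing purified proteasome.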
# [9] = test system: MDA-MB-468; experiment: Antiproliferative activity against human MDA-MB-468 cells after 11 hrs by MTT assay; type: functional, cell-based; conditions: MDA-MB-468, 11 h
# How it was run: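 MDA-MB-468 human breast cancer cells grown in DMEM with 10% FCS and penicillin/streptomycin at 37 °C, 5% CO₂. Cells plated, attached overnight, then exposed to varying compound concentrations or vehicle (DMSO) for 11 h.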
# [10] = test system: MDA-MB-468; experiment: Inhibition of chymotrypsin-like activity of proteasome in human MDA-MB-468 cells assessed as accumulation of ubiquitinated cellular proteins after 11 hrs by Western blotting
# How it was run: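 MDA-MB-468 cells (DMEM, 10% FCS, 37 °C, 5% CO2) given varying concentrations or DMSO for 11 h, then lysed in NP-40 buffer. Lysate (30 μg) was run on SDS-PAGE, transferred to nitrocellulose, probed with anti-ubiquitin, and detected by ECL.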
# [11] = Inhibition of chymotrypsin-like activity of proteasome in human MDA-MB-231 cells after 48 hrs
# How it was run: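 MDA-MB-231 cells exposed to a range of concentrations or DMSO vehicle for 48 h, then lysed (Tris pH 8.0, EDTA, NaCl, 0.5% NP-40). CT-L activity was measured fluorogenically using 5 μg lysate; IC50 derived.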
# [12] = species: Oryctolagus cuniculus; experiment: Irreversible inhibition of rabbit 20S proteasome activity at 10 uM after 30 mins measured after 0.5 to 18 hrs of dialysis; how it was run: as §1
# [13] = Inhibition of postglutamylpeptidase hydrolysis-like activity of proteasome by fluorogenic assay; type: subcellular
SMILES,IC50 [3],inhibition [5],IC50 [6],further results
CC(C)C[C@H](NC(=O)[C@H](Cc1ccccc1)NC(=O)c1cnccn1)B(O)O,,,,inhibition [1]: inactive; inhibition [2]: 87%
CCSc1cc(NS(=O)(=O)c2cccs2)c2ccccc2c1O,> 5 µM,,,
CN(C)C(=O)CCSc1cc(NS(=O)(=O)c2cccs2)c2ccccc2c1O,> 5 µM,,,
O=S(=O)(Nc1cc(I)c(O)c2ccccc12)c1cccs1,> 30 µM,,,
O=S(=O)(Nc1cc(Sc2ncn[nH]2)c(O)c2ccccc12)c1cccs1,,> 70%,,inhibition [4]: < 70%
O=S(=O)(Nc1cc(Sc2nnn[nH]2)c(O)c2ccccc12)c1ccc(Oc2ccccc2)cc1,0.22 µM,> 70%,1.3 µM,
CNC(=O)CCSc1cc(NS(=O)(=O)c2cccs2)c2ccccc2c1O,> 5 µM,,,
O=C(O)COc1cc(NS(=O)(=O)c2cccs2)c2ccccc2c1O,> 100 µM,,,
O=S(=O)(Nc1cc(Sc2nnn[nH]2)c(O)c2ccccc12)c1ccc2ccccc2c1,0.4 µM,> 70%,1.35 µM,
O=S(=O)(Nc1cc(Sc2ncn[nH]2)c(O)c2ccccc12)c1ccc(Oc2ccccc2)cc1,0.15 µM,> 70%,4.2 µM,
O=S(=O)(Nc1cc(Sc2ncn[nH]2)c(O)c2ccccc12)c1ccc2ccccc2c1,0.3 µM,> 70%,2 µM,
O=S(=O)(Nc1cc(Sc2nnn[nH]2)c(O)c2ccccc12)c1ccc(-c2ccccc2)cc1,0.22 µM,> 70%,4.8 µM,
O=S(=O)(Nc1cc(Sc2nnn[nH]2)c(O)c2ccccc12)c1ccc(Cl)s1,0.63 µM,> 70%,1.1 µM,
O=S(=O)(Nc1cc(Sc2nnn[nH]2)c(O)c2ccccc12)c1cccs1,0.51 µM,> 70%,0.2 µM,
O=S(=O)(Nc1cc(Sc2nnn[nH]2)c(O)c2ccccc12)c1ccccc1,0.6 µM,> 70%,1.38 µM,
O=S(=O)(Nc1cc(Sc2ncn[nH]2)c(O)c2ccccc12)c1ccc(S(=O)(=O)c2ccccc2)s1,1.97 µM,> 70%,,inhibition [4]: < 70%
O=S(=O)(Nc1cc(Br)c(O)c2ccccc12)c1cccs1,> 30 µM,,,
O=S(=O)(Nc1cc(Sc2nnn[nH]2)c(O)c2ccccc12)c1ccc(-c2ccccn2)s1,0.48 µM,> 70%,1.55 µM,
O=C(O)CS(=O)(=O)c1cc(NS(=O)(=O)c2cccs2)c2ccccc2c1O,> 100 µM,,,
CCOC(=O)CSc1cc(NS(=O)(=O)c2cccs2)c2ccccc2c1O,> 10 µM,,,
O=S(=O)(Nc1cc(Sc2ncn[nH]2)c(O)c2ccccc12)c1ccc(C2CCCCC2)cc1,0.3 µM,> 70%,7 µM,
O=S(=O)(Nc1cc(Cl)c(O)c2ccccc12)c1cccs1,> 30 µM,,,
O=C(O)c1ccccc1Sc1cc(NS(=O)(=O)c2cccs2)c2ccccc2c1O,4.05 µM,> 70%,,inhibition [4]: < 70%
O=C(O)CCSc1cc(NS(=O)(=O)c2cccs2)c2ccccc2c1O,5.7 µM,,,
O=S(=O)(Nc1cc(Sc2nnn[nH]2)c(O)c2ccccc12)c1ccc(-c2ccc(C(F)(F)F)cc2)cc1,0.88 µM,> 70%,1.14 µM,IC50 [7]: 15.6 µM; inhibition [2]: 73%; IC50 [8]: 1.01 µM; IC50 [9]: 17 µM; inhibition [10]: Dose-dependent effect; IC50 [11]: 0.44 µM; inhibition [12]: Active
O=S(=O)(Nc1cc(Sc2nnn[nH]2)c(O)c2ccccc12)c1ccc(-c2ccc(F)cc2)cc1,0.23 µM,> 70%,2 µM,
O=C(O)CSc1cc(NS(=O)(=O)c2cccs2)c2ccccc2c1O,3 µM,> 70%,,inhibition [2]: 68%; IC50 [13]: 8.1 µM; IC50 [8]: 7.22 µM; inhibition [4]: < 70%; IC50 [11]: 3.54 µM; inhibition [12]: Active
O=S(=O)(Nc1ccc(O)c2ccccc12)c1cccs1,> 30 µM,,,
COc1ccc(-c2ccc(S(=O)(=O)Nc3cc(Sc4nnn[nH]4)c(O)c4ccccc34)cc2)cc1,0.4 µM,> 70%,2.8 µM,
O=S(=O)(Nc1cc(Sc2nnn[nH]2)c(O)c2ccccc12)c1ccc(Cl)c(Cl)c1,0.54 µM,> 70%,0.57 µM,

# Further lines, with some results ahead:
IC50 [3],inhibition [5],IC50 [6],SMILES,further results
0.73 µM,> 70%,2.35 µM,O=S(=O)(Nc1cc(Sc2ncn[nH]2)c(O)c2ccccc12)c1ccc(-c2ccccc2)s1,
0.65 µM,> 70%,,O=S(=O)(Nc1cc(Sc2ncn[nH]2)c(O)c2ccccc12)c1cccc2ccccc12,inhibition [4]: < 70%
> 5 µM,,,O=S(=O)(Nc1cc(SCCO)c(O)c2ccccc12)c1cccs1,
0.18 µM,> 70%,2.37 µM,O=S(=O)(Nc1cc(Sc2ncn[nH]2)c(O)c2ccccc12)c1ccc(-c2ccc(F)cc2)cc1,
0.47 µM,> 70%,1.45 µM,CCCCCc1ccc(S(=O)(=O)Nc2cc(Sc3nnn[nH]3)c(O)c3ccccc23)cc1,
0.57 µM,> 70%,0.75 µM,O=S(=O)(Nc1cc(Sc2nnn[nH]2)c(O)c2ccccc12)c1ccc(Cl)cc1,
0.23 µM,> 70%,1.85 µM,O=S(=O)(Nc1cc(Sc2nnn[nH]2)c(O)c2ccccc12)c1ccc(C2CCCCC2)cc1,
0.28 µM,> 70%,4.22 µM,O=S(=O)(Nc1cc(Sc2ncn[nH]2)c(O)c2ccccc12)c1ccc(-c2ccccc2)cc1,
0.23 µM,> 70%,0.55 µM,O=S(=O)(Nc1cc(Sc2nnn[nH]2)c(O)c2ccccc12)c1ccc(-c2ccccc2)s1,
2.47 µM,> 70%,7.2 µM,O=S(=O)(Nc1cc(Sc2ncn[nH]2)c(O)c2ccccc12)c1ccc(-c2ccc(C(F)(F)F)cc2)cc1,
> 100 µM,,,O=C(O)CSc1ccc(NS(=O)(=O)c2cccs2)c2ccccc12,
> 5 µM,,,CCOc1cc(NS(=O)(=O)c2cccs2)c2ccccc2c1O,
1.61 µM,> 70%,,O=S(=O)(Nc1cc(Sc2ncn[nH]2)c(O)c2ccccc12)c1ccn(S(=O)(=O)c2ccccc2)c1,inhibition [4]: < 70%
4.2 µM,> 70%,,Cn1nnnc1Sc1cc(NS(=O)(=O)c2cccs2)c2ccccc2c1O,inhibition [4]: < 70%
